Measurements published in ChEMBL document CHEMBL1132488, “On the bioactive conformation of NAN-190 (1) and MP3022 (2), 5-HT(1A) receptor antagonists” (J Med Chem, 1999).

Assays:
Rattus norvegicus [1] = assay: Effect on 8-OH-DPAT-Induced LLR(lower lip retraction) in rats at a dose of 4 mg/kg; assay type: functional
Summary of the method: (§1)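 Male Wistar rats, groups of 6. Compound given ip in 1% Tween 80 45 min before 8-OH-DPAT 1 mg/kg sc. Lower incisor visibility scored 0/0.5/1 at 15, 30 and 45 min after agonist, summed (max 3). Mean ± SEM; Newman–Keuls test; ED50 with range.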

Rattus norvegicus [2] = organism: Rattus norvegicus; assay: Induction of behavioral syndrome(FT: forepaw treading) by the compound in reserpine pretreated rats at a dose of 2.; assay type: functional
Rattus norvegicus [3] = assay: Induction of LLR(lower lip retraction) by the compound in rats at a dose of 8 mg/kg; assay type: functional
Summary of the method: (§2)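 Male Wistar rats, groups of 6, given compound alone ip as 1% Tween 80 suspension. Lower incisor visibility scored 0/0.5/1 at 15, 30 and 45 min after dosing, summed (max 3 per rat). Mean ± SEM versus vehicle, Newman–Keuls test; ED50 with range.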

Rattus norvegicus [4] = organism: Rattus norvegicus; assay: Induction of behavioral syndrome(FBP: flat body posture) by the compound in reserpine pretreated rats at a dose of 8.; assay type: functional
Summary of the method: (§3)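 Male Wistar rats (260–300 g) were given reserpine 1 mg/kg sc in saline 18 h before testing. Test compound was then given alone ip as a 1% Tween 80 suspension (2 mL/kg). FBP and FT were each scored 0–3 and summed (maximum 15). n=6 per group; mean ± SEM; Newman–Keuls test.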

Rattus norvegicus [5] = organism: Rattus norvegicus; assay: Induction of behavioral syndrome(FT: forepaw treading) by the compound in reserpine pretreated rats at a dose of 4.; assay type: functional; summary of the method: as §3
Rattus norvegicus [6] = organism: Rattus norvegicus; assay: Induction of behavioral syndrome(FBP: flat body posture) by the compound in reserpine pretreated rats at a dose of 4.; assay type: functional; summary of the method: as §3
Rattus norvegicus [7] = organism: Rattus norvegicus; assay: Effect on 8-OH-DAPT- induced behavioral syndrome(FBP: flat body posture) by the compound in reserpine pretreated rats at a dose of 8.; assay type: functional
Summary of the method: (§4)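 Reserpinized male Wistar rats (reserpine 1 mg/kg sc, 18 h before), groups of 6. Compound given ip in 1% Tween 80 60 min before 8-OH-DPAT 5 mg/kg sc. FBP/FT rated 0–3 at 3, 6, 9, 12 and 15 min after agonist, summed (max 15). Mean ± SEM; Newman–Keuls test; ED50 with range.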

Rattus norvegicus [8] = organism: Rattus norvegicus; assay: Effect on 8-OH-DAPT- induced behavioral syndrome(FBP: flat body posture) by the compound in reserpine pretreated rats at a dose of 4.; assay type: functional; summary of the method: as §4
Rattus norvegicus [9] = assay: Effect on 8-OH-DPAT-Induced LLR(lower lip retraction) in rats at a dose of 16 mg/kg; assay type: functional; summary of the method: as §1
Rattus norvegicus [10] = organism: Rattus norvegicus; assay: Induction of behavioral syndrome(FT: forepaw treading) by the compound in reserpine pretreated rats at a dose of 8.; assay type: functional; summary of the method: as §3
Rattus norvegicus [11] = assay: Effect on 8-OH-DPAT-Induced LLR(lower lip retraction) in rats at a dose of 8 mg/kg; assay type: functional; summary of the method: as §1
Rattus norvegicus [12] = organism: Rattus norvegicus; assay: Effect on 8-OH-DAPT- induced behavioral syndrome(FT: forepaw treading) by the compound in reserpine pretreated rats at a dose of 8.; assay type: functional; summary of the method: as §4
Rattus norvegicus [13] = organism: Rattus norvegicus; assay: Effect on 8-OH-DAPT- induced behavioral syndrome(FT: forepaw treading) by the compound in reserpine pretreated rats at a dose of 4.; assay type: functional; summary of the method: as §4
Rattus norvegicus [14] = organism: Rattus norvegicus; assay: Induction of behavioral syndrome(FBP: flat body posture) by the compound in reserpine pretreated rats at a dose of 2.; assay type: functional
Summary of the method: (§5)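 Male Wistar rats (260–300 g), groups of 6, given reserpine 1 mg/kg sc 18 h before test. Compounds given ip as 1% Tween 80 suspension. FBP and FT rated 0–3 in 45-s sessions every 3 min, starting 3 min after dosing. Score summed over 5 periods (max 15 per symptom). Mean ± SEM; Newman–Keuls test.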

Rattus norvegicus [15] = organism: Rattus norvegicus; assay: Dose inhibiting 8-OH-DPAT-induced behavioral syndrome(FBP: flat body posture) by the compound in reserpine pretreated rats.
Rattus norvegicus [16] = organism: Rattus norvegicus; assay: Effective dose of the required to inhibit symptoms produced by 8-OH-DPAT; assay type: functional; summary of the method: as §4
Rattus norvegicus [17] = assay: Induction of LLR(lower lip retraction) by the compound in rats at a dose of 16 mg/kg; assay type: functional; summary of the method: as §2
[18] = target: T1, 5-hydroxytryptamine receptor 1A (Rattus norvegicus, UniProt P19327); assay: Ability to displace [3H]8-OH-DPAT from 5-hydroxytryptamine 1A receptor
T1 sequence (P19327 whole entry): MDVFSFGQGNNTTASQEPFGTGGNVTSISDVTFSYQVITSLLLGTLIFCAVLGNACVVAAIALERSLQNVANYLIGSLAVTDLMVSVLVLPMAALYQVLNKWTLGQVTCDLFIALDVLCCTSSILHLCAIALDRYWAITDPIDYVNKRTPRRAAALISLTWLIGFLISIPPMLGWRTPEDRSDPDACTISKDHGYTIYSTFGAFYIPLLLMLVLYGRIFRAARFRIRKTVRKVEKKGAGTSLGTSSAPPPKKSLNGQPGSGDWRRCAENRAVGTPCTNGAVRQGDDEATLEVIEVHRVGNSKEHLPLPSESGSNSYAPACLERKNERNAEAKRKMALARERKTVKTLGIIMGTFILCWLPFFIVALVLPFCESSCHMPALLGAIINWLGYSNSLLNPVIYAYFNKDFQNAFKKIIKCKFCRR
Summary of the method: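 Rat hippocampal membranes, [3H]8-OH-DPAT radioligand. Ki from at least three competition experiments, each with 10–14 drug concentrations run in triplicate. Ki calculated with the Cheng–Prusoff equation.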

Rattus norvegicus [19] = organism: Rattus norvegicus; assay: Dose Inducing behavioral syndrome(FT: forepaw treading) by the compound in reserpine pretreated rats.; assay type: functional; summary of the method: as §5
Rattus norvegicus [20] = organism: Rattus norvegicus; assay: Effect on 8-OH-DAPT- induced behavioral syndrome(FT: forepaw treading) by the compound in reserpine pretreated rats at a dose of 2.; assay type: functional
Rattus norvegicus [21] = assay: Induction of LLR(lower lip retraction) by the compound in rats at a dose of 4 mg/kg; assay type: functional; summary of the method: as §2
Rattus norvegicus [22] = organism: Rattus norvegicus; assay: Effect on 8-OH-DAPT- induced behavioral syndrome(FBP: flat body posture) by the compound in reserpine pretreated rats at a dose of 2.; assay type: functional
Rattus norvegicus [23] = assay: Effect on 8-OH-DPAT-Induced LLR(lower lip retraction) in rats at a dose of 8 mg/kg; LLR score; assay type: functional; summary of the method: as §1
Rattus norvegicus [24] = organism: Rattus norvegicus; assay: Effect on 8-OH-DAPT- induced behavioral syndrome(FBP: flat body posture) by the compound in reserpine pretreated rats at a dose of 8; FBP mean score; assay type: functional; summary of the method: as §4
Rattus norvegicus [25] = organism: Rattus norvegicus; assay: Induction of behavioral syndrome(FT: forepaw treading) by the compound in reserpine pretreated rats at a dose of 16; FT mean score; assay type: functional; summary of the method: as §3
Rattus norvegicus [26] = organism: Rattus norvegicus; assay: Effect on 8-OH-DAPT- induced behavioral syndrome(FBP: flat body posture) by the compound in reserpine pretreated rats at a dose of 4; FBP mean score; assay type: functional; summary of the method: as §4
Rattus norvegicus [27] = assay: Induction of LLR(lower lip retraction) by the compound in rats at a dose of 8 mg/kg; LLR score; assay type: functional; summary of the method: as §2
Rattus norvegicus [28] = organism: Rattus norvegicus; assay: Effect on 8-OH-DAPT- induced behavioral syndrome(FT: forepaw treading) by the compound in reserpine pretreated rats at a dose of 4; FT mean score; assay type: functional; summary of the method: as §4
Rattus norvegicus [29] = organism: Rattus norvegicus; assay: Dose Inducing behavioral syndrome(FBP: flat body posture) by the compound in reserpine pretreated rats; assay type: functional; summary of the method: as §5
Rattus norvegicus [30] = organism: Rattus norvegicus; assay: Induction of behavioral syndrome(FBP: flat body posture) by the compound in reserpine pretreated rats at a dose of 16; FBP mean score; assay type: functional; summary of the method: as §5
Rattus norvegicus [31] = organism: Rattus norvegicus; assay: Induction of behavioral syndrome(FT: forepaw treading) by the compound in reserpine pretreated rats at a dose of 4; FT mean score; assay type: functional; summary of the method: as §3
Rattus norvegicus [32] = organism: Rattus norvegicus; assay: Induction of behavioral syndrome(FT: forepaw treading) by the compound in reserpine pretreated rats at a dose of 8; FT mean score; assay type: functional; summary of the method: as §3
Rattus norvegicus [33] = organism: Rattus norvegicus; assay: Effect on 8-OH-DAPT- induced behavioral syndrome(FT: forepaw treading) by the compound in reserpine pretreated rats at a dose of 8; FT mean score; assay type: functional; summary of the method: as §4
Rattus norvegicus [34] = organism: Rattus norvegicus; assay: Induction of behavioral syndrome(FBP: flat body posture) by the compound in reserpine pretreated rats at a dose of 8; FBP mean score; assay type: functional; summary of the method: as §3
Rattus norvegicus [35] = organism: Rattus norvegicus; assay: Effect on 8-OH-DAPT- induced behavioral syndrome(FBP: flat body posture) by the compound in reserpine pretreated rats at a dose of 16; FBP mean score; assay type: functional; summary of the method: as §4
Rattus norvegicus [36] = organism: Rattus norvegicus; assay: Effect on 8-OH-DAPT- induced behavioral syndrome(FT: forepaw treading) by the compound in reserpine pretreated rats at a dose of 16; FT mean score; assay type: functional; summary of the method: as §4
Rattus norvegicus [37] = assay: Induction of LLR(lower lip retraction) by the compound in rats at a dose of 16 mg/kg; LLR score; assay type: functional; summary of the method: as §2
Rattus norvegicus [38] = assay: Effect on 8-OH-DPAT-Induced LLR(lower lip retraction) in rats at a dose of 4 mg/kg; LLR score; assay type: functional; summary of the method: as §1
Rattus norvegicus [39] = assay: Effect on 8-OH-DPAT-Induced LLR(lower lip retraction) in rats at a dose of 16 mg/kg; LLR score; assay type: functional; summary of the method: as §1
Rattus norvegicus [40] = assay: Induction of LLR(lower lip retraction) by the compound in rats at a dose of 4 mg/kg; LLR score; assay type: functional; summary of the method: as §2
Rattus norvegicus [41] = organism: Rattus norvegicus; assay: Induction of behavioral syndrome(FBP: flat body posture) by the compound in reserpine pretreated rats at a dose of 4; FBP mean score; assay type: functional; summary of the method: as §3

SMILES: COc1ccccc1N1CCN(CCCCN2C(=O)[C@H]3CCCC[C@H]3C2=O)CC1
- LLR score (Rattus norvegicus [1]): 1.7
- FT mean score (Rattus norvegicus [2]): 0.2
- LLR score (Rattus norvegicus [3]): 0.5
- FBP mean score (Rattus norvegicus [4]): 0.2
- FT mean score (Rattus norvegicus [5]): 0.2
- FBP mean score (Rattus norvegicus [6]): 0.2
- FBP mean score (Rattus norvegicus [7]): 5.5
- FBP mean score (Rattus norvegicus [8]): 6.7
- LLR score (Rattus norvegicus [9]): 0.7
- FT mean score (Rattus norvegicus [10]): 0.2
- LLR score (Rattus norvegicus [11]): 1.3
- FT mean score (Rattus norvegicus [12]): 0.5
- FT mean score (Rattus norvegicus [13]): 3.5
- FBP mean score (Rattus norvegicus [14]): 0.1
- ED50 (Rattus norvegicus [15]): 3.2 mg/kg
- ED50 (Rattus norvegicus [16]): 7.5 mg/kg
- LLR score (Rattus norvegicus [17]): 0.8
- Ki [18]: 4 nM
- ED50 (Rattus norvegicus [19]): 2.6 mg/kg
- FT mean score (Rattus norvegicus [20]): 3.8
- LLR score (Rattus norvegicus [21]): 0.5
- FBP mean score (Rattus norvegicus [22]): 8.3

SMILES: O=C1[C@H]2CCCC[C@H]2C(=O)N1C1CCC(N2CCc3ccccc3C2)CC1 (some centres undefined)
- Ki [18]: 1600 nM

SMILES: COc1ccccc1N1CCN(CCCn2nnc3ccccc32)CC1
- LLR score (Rattus norvegicus [23]): 0.7
- FBP mean score (Rattus norvegicus [24]): 8
- FT mean score (Rattus norvegicus [25]): 0.1
- FBP mean score (Rattus norvegicus [26]): 11.5
- LLR score (Rattus norvegicus [27]): 0.1
- FT mean score (Rattus norvegicus [28]): 5.8
- ED50 (Rattus norvegicus [29]): 10.5 mg/kg
- ED50 (Rattus norvegicus [16]): 6.5 mg/kg
- FBP mean score (Rattus norvegicus [30]): 0.1
- FT mean score (Rattus norvegicus [31]): 0.2
- FT mean score (Rattus norvegicus [32]): 0.2
- FT mean score (Rattus norvegicus [33]): 3.7
- FBP mean score (Rattus norvegicus [34]): 0.2
- FBP mean score (Rattus norvegicus [35]): 6.1
- FT mean score (Rattus norvegicus [36]): 2.6
- LLR score (Rattus norvegicus [37]): 0.6
- ED50 (Rattus norvegicus [19]): 5.2 mg/kg
- LLR score (Rattus norvegicus [38]): 1.1
- LLR score (Rattus norvegicus [39]): 0.9
- LLR score (Rattus norvegicus [40]): 0
- FBP mean score (Rattus norvegicus [41]): 0.2
